Data as given in article PMC3901407 (Nature methods, 2013).

Legend:
WT-ZAK and C22A-ZAK [1] = target: T1, WT-ZAK and C22A-ZAK (Homo sapiens, UniProt Q9NYL2); assay: gel-based ABPP, HNEyne labelling in proteomes; type: binding; conditions: 10 μM HNEyne, 1 hour, HEK-293T lysate
WT-ZAK and C22A-ZAK [2] = target: T1, WT-ZAK and C22A-ZAK; assay: gel-based ABPP, HNEyne labelling in living cells; type: cell-based; conditions: 5 μM HNEyne, 1 hour, 37°C
[3] = tested on: JNK activation in WT-ZAK-transfected HEK-293T cells; assay: Western blotting of phospho-JNK; type: cell-based, human; conditions: H2O2 1 mM, 30 min
Summary of the method: (§1)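 HEK-293T cells stably expressing FLAG-ZAK came from retroviral infection and hygromycin selection. They grew 24 h in DMEM/10% FBS, then were serum-starved 24 h and treated at 37 °C. Cells were sonicated in PBS with protease and phosphatase inhibitors. For blotting, 30 μg soluble lysate went on SDS-PAGE and nitrocellulose, blocked in 5% milk/TBST, with primary antibodies (1:2000, 16 h, 4 °C) and IRDye secondaries (1:10,000, 1 h). Read-out: infrared-scanned phospho-JNK, normalized.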

[4] = tested on: JNK activation in C22A-ZAK-transfected HEK-293T cells; assay: Western blotting of phospho-JNK; type: cell-based, human; conditions: H2O2 1 mM, 30 min
Summary of the method: as §1

T1 sequence (Q9NYL2 1-455 isoform Q9NYL2-2, stated change not applied): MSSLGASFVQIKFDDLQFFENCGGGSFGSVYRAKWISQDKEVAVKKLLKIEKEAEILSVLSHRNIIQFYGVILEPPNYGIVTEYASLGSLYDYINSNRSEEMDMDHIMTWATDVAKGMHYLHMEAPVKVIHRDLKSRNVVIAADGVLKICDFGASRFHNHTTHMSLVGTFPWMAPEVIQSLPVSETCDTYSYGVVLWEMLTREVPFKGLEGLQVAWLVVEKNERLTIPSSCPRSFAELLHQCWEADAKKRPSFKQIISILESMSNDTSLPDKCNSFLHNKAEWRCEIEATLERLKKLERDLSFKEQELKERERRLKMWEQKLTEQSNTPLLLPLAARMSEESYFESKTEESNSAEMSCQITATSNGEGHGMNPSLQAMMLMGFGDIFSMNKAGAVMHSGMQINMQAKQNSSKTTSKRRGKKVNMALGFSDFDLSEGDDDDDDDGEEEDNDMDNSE

Compound | direct labeling of ZAK by HNEyne in vitro (WT-ZAK and C22A-ZAK [1]) | direct labeling of ZAK by HNEyne in living cells (WT-ZAK and C22A-ZAK [2]) | JNK activity after H2O2 [3] | JNK activity after H2O2 [4]
C#CCCCC(O)C=CC=O (stereo not shown) [HNEyne] | direct labeling of WT-, but not the C22A-ZAK mutant | direct labeling of WT-, but not the C22A-ZAK mutant | – | –
OO [H2O2] | – | – | stimulated JNK activity | stimulated JNK activity
